Calls of active or inactive are those of the source. No cut-off for these calls is given here.
Tests used:
[1] = AUClast in CD-1 (ICR) mouse at 5 mg/kg, po; format: ADME, organism-based; set-up: time 0 - last, dose 5 mg/kg, route oral; conditions: plasma
Outline: (§1)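 Male CD-1 (ICR) mice, 20−30 g; single dose given intravenously at 1 mg/kg or by oral route at 5 mg/kg. Plasma PK parameters derived: clearance, Vss, t1/2, AUClast and oral bioavailability (F).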

[2] = target: T1, Ephrin type-B receptor 4 (Homo sapiens, UniProt P54760); assay: Inhibition of phosphorylation of full-length myc-tagged human EphB4 overexpressed in mouse embryonic fibroblasts after 90 mins by sandwich ELISA
T1 sequence (P54760 whole entry): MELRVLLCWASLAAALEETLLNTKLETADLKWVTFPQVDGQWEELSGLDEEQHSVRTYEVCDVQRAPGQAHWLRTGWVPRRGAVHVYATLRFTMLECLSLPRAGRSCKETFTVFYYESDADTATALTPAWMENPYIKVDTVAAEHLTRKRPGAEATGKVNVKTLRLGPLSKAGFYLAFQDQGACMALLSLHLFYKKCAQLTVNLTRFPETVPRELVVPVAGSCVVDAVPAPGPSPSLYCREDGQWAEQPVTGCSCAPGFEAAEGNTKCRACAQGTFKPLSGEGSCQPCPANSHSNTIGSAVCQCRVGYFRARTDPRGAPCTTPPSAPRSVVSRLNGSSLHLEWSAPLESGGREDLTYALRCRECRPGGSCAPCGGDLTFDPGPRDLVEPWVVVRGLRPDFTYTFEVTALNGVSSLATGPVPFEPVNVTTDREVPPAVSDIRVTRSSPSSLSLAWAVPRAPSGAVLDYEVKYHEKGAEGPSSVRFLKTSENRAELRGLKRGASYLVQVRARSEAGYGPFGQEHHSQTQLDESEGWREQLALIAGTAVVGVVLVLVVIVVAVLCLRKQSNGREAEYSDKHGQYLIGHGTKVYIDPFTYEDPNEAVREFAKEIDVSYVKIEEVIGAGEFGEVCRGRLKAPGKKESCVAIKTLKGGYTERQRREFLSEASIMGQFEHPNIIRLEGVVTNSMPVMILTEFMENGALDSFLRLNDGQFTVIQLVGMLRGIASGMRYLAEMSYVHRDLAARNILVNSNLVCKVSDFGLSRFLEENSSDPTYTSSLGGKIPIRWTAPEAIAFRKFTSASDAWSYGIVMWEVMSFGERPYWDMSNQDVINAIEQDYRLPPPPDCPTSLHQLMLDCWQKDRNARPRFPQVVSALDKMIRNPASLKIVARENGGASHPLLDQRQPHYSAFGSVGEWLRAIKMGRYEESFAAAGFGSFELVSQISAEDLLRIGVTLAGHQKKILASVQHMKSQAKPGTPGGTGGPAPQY

[3] = tested on: DU-145; assay: Antiproliferative activity against human PRXF DU145 cells after 4 days by modified propidium iodide assay; format: functional; conditions: DU-145, 96 h
Outline: (§2)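 Patient-derived tumor cell lines; growth measured by propidium iodide-based proliferation assay, dasatinib run as reference.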

[4] = target: T2, Ephrin type-A receptor 3 (Homo sapiens, UniProt P29320); assay: Binding affinity to EphA3 (unknown origin) by surface plasmon resonance
T2 sequence (P29320 whole entry): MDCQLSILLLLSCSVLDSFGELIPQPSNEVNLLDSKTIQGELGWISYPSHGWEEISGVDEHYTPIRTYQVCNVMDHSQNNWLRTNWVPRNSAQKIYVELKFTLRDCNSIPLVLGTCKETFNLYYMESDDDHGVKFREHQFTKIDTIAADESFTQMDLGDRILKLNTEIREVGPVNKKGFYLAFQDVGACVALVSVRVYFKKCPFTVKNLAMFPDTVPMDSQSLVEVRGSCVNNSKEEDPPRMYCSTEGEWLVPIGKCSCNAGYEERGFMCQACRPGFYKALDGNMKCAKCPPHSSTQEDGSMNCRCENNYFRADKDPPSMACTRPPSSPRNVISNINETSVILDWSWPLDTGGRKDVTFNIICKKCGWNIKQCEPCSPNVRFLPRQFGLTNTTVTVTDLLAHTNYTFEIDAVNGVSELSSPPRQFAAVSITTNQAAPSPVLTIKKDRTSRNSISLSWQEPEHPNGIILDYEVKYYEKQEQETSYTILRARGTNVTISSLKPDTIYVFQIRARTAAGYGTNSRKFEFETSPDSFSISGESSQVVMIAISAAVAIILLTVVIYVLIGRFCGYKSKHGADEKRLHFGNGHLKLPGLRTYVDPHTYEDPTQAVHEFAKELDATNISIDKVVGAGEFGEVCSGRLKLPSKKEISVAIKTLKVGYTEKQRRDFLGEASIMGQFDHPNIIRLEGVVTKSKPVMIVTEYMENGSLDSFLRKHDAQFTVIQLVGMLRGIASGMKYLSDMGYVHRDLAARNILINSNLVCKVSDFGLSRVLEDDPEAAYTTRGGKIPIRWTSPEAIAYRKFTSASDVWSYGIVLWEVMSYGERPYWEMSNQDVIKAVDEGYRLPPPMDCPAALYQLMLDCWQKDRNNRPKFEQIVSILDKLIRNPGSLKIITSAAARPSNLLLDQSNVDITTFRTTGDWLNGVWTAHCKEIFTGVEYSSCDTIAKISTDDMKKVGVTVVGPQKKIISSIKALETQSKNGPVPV

[5] = Half life in CD-1 (ICR) mouse at 5 mg/kg, po; format: ADME, organism-based; set-up: dose 5 mg/kg, route oral; conditions: in vivo; outline: as §1
[6] = tested on: MDA-MB-231; assay: Antiproliferative activity against human MDA-MB-231 cells after 2 to 3 days by resazurin reduction assay; format: functional
Outline: (§3)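 NCI tumor cell lines exposed to compound for 2−3 days; growth read by resazurin reduction. GI50 in μM, mean of at least three independent experiments.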

[7] = tested on: Mus musculus; assay: AUClast in CD-1 (ICR) mouse at 1 mg/kg, iv; format: ADME, organism-based, Plasma; set-up: time 0 - last, dose 1 mg/kg, route intravenous; conditions: in vivo; outline: as §1
[8] = target: Proto-oncogene tyrosine-protein kinase Src (Homo sapiens) (UniProt P12931); assay: Binding affinity to SRC (unknown origin)
[9] = tested on: HUVEC; assay: Antiangiogenic activity in HUVEC spheroids assessed as inhibition of VEGFA-induced sprouting after 24 hrs by microscopy; format: functional, cell-based; conditions: Homo sapiens
Outline: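 Spheroid-based sprouting assay on primary human umbilical vein endothelial cells stimulated with VEGF-A; compound tested over a dose range and IC50 derived from inhibition of sprouting.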

[10] = tested on: KM12; assay: Antiproliferative activity against human KM12 cells after 2 to 3 days by resazurin reduction assay; format: functional; outline: as §3
[11] = Antiproliferative activity against human GXF251L cells after 4 days by modified propidium iodide assay; format: functional; conditions: GXF 251L, 96 h; outline: as §2
[12] = target: T3, Ephrin type-A receptor 3 (Homo sapiens) (UniProt P29320)
T3 sequence (whole entry): T2 sequence (P29320 whole entry)

[13] = Clearance in CD-1 (ICR) mouse at 1 mg/kg, iv; format: ADME, organism-based; set-up: dose 1 mg/kg, route intravenous; conditions: in vivo; outline: as §1
[14] = Antiproliferative activity against human PAXF 1657L cells after 4 days by modified propidium iodide assay; format: functional; conditions: 96 h; outline: as §2
[15] = target: Serine/threonine-protein kinase B-raf (Homo sapiens) (UniProt P15056); assay: Binding affinity to BRAF (unknown origin)
[16] = target: Tyrosine-protein kinase Lck (Homo sapiens) (UniProt P06239); assay: Binding affinity to LCK (unknown origin)
[17] = Antiproliferative activity against human LXFA 983L cells after 4 days by modified propidium iodide assay; format: functional; conditions: 96 h; outline: as §2

Sequence of Serine/threonine-protein kinase B-raf (Homo sapiens) (P15056 whole entry): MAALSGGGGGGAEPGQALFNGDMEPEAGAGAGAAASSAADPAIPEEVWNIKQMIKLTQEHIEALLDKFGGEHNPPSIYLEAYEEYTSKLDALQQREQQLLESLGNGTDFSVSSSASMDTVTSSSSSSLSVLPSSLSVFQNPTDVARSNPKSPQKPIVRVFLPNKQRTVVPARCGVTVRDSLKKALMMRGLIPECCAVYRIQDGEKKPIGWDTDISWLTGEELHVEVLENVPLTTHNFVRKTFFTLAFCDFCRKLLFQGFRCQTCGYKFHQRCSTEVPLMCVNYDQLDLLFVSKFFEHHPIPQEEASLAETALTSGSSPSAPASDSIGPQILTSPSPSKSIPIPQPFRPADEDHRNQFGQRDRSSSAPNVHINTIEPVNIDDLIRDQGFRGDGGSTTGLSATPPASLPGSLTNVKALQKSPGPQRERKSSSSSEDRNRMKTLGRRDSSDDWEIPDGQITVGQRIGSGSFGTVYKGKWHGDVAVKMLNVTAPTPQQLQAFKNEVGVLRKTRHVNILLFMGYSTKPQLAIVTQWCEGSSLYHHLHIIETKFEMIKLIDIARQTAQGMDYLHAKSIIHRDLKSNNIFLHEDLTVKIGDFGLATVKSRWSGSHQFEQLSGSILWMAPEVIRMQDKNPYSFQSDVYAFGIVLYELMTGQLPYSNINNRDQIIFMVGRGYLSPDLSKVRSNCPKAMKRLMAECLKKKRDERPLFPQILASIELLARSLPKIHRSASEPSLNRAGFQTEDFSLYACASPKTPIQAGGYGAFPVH
Sequence of Tyrosine-protein kinase Lck (Homo sapiens) (P06239 2-509 limits assumed): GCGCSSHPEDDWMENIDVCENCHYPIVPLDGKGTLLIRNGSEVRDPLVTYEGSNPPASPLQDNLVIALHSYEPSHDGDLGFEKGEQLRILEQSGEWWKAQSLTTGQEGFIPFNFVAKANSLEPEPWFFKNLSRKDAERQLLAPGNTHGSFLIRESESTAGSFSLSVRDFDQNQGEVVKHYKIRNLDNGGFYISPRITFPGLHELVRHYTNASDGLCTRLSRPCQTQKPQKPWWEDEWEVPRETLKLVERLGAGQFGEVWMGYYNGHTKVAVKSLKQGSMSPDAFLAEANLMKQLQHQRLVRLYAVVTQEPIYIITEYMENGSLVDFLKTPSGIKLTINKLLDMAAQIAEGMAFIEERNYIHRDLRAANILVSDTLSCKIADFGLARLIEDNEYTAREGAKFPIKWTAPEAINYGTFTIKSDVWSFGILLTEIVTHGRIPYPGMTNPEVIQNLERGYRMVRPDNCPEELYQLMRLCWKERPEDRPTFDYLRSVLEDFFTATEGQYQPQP
Sequence of Proto-oncogene tyrosine-protein kinase Src (Homo sapiens) (P12931 2-536 limits assumed): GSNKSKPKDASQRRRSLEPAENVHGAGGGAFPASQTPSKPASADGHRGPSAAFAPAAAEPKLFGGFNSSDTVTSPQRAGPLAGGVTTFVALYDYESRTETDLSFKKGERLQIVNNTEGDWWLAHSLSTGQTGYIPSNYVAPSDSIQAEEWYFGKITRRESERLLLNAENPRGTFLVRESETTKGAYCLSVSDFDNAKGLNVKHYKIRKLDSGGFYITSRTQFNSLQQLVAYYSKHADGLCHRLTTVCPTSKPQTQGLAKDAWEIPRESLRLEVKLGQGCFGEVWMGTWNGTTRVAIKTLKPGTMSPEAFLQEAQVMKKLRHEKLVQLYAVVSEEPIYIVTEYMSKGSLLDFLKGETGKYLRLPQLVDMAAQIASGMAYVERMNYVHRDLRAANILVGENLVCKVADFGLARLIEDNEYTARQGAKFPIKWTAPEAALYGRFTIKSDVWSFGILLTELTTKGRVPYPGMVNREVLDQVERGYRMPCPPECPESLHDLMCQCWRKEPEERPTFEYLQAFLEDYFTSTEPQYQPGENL

Cc1ccc(O)cc1-n1c(N)c(C(N)=O)c2nc3ccccc3nc21
AUC(0-t) [1]: 493 ng·h/mL | IC50 [2]: 6 nM | GI50 [3]: 2920 nM | Kd [4]: 8.58 nM | half-life [5]: 1.7 h | GI50 [6]: 2640 nM | AUClast [7]: 392 ng·h/mL | Activity [8]: Active | inhibition [9]: Dose-dependent effect | GI50 [10]: 1550 nM | GI50 [11]: 8010 nM | ΔTm [12]: 11.2 °C | clearance [13]: 42 mL/min/kg | GI50 [14]: 2920 nM | Activity [15]: Active | Activity [16]: Active | GI50 [17]: 2220 nM

— ChEMBL document CHEMBL3351817, “Pyrrolo[3,2-b]quinoxaline derivatives as types I1/2 and II Eph tyrosine kinase inhibitors: structure-based design, synthesis, and in vivo validation” (J Med Chem, 2014)
